Reference: ChEMBL document CHEMBL3124759, “Synthesis, nicotinic acetylcholine receptor binding, and antinociceptive properties of 2'-fluoro-3'-(substituted pyridinyl)-7-deschloroepibatidine analogues” (J Med Chem, 2014)

What was measured:
[1] = target: Neuronal acetylcholine receptor subunit alpha-7 (Rattus norvegicus) (UniProt Q05941); assay: Agonist activity at rat alpha7 nAChR expressed in Xenopus laevis oocytes assessed as stimulation of acetylcholine-induced current at 100 uM by two-electrode voltage clamp electrophysiological analysis relative to acetylcholine; format: cell-based
Sequence of Neuronal acetylcholine receptor subunit alpha-7 (Rattus norvegicus) (Q05941 whole entry): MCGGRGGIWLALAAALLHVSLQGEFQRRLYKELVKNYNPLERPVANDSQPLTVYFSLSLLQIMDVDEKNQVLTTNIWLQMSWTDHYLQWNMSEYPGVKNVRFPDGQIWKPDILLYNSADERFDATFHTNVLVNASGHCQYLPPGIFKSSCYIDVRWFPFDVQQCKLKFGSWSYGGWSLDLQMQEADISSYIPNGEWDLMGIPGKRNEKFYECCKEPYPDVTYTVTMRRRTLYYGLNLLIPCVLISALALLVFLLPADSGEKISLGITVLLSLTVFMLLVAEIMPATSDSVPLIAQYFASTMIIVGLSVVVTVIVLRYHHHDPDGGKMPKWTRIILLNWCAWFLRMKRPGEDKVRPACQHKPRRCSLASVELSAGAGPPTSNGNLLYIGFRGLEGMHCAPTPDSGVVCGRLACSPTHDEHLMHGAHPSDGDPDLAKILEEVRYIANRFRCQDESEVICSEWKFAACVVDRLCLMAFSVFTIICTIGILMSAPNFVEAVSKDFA
How it was run: (§1)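 Rat receptors expressed in Xenopus oocytes, two-electrode voltage clamp. Current evoked by 100 µM test compound was compared with the mean of three preceding ACh applications. The response was expressed as a percentage of the maximal ACh response.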

Mus musculus [2] = assay: Antinociceptive activity in mouse at 10 mg/kg, sc after 5 mins by tail flick test relative to control; format: functional; details: route subcutaneous
Mus musculus [3] = assay: Antinociceptive activity in mouse at 10 mg/kg, sc by hot plate test relative to control; format: functional; details: route subcutaneous
Mus musculus [4] = assay: Effect on spontaneous activity in sc dosed mouse after 5 mins; format: functional
[5] = target: Neuronal acetylcholine receptor; alpha3/beta4 (Rattus norvegicus, UniProt P04757+P12392); assay: Agonist activity at rat alpha3beta4 nAChR expressed in Xenopus laevis oocytes assessed as stimulation of acetylcholine-induced current by two-electrode voltage clamp electrophysiological analysis; format: cell-based
Sequence of Neuronal acetylcholine receptor; alpha3/beta4 (P04757 whole entry): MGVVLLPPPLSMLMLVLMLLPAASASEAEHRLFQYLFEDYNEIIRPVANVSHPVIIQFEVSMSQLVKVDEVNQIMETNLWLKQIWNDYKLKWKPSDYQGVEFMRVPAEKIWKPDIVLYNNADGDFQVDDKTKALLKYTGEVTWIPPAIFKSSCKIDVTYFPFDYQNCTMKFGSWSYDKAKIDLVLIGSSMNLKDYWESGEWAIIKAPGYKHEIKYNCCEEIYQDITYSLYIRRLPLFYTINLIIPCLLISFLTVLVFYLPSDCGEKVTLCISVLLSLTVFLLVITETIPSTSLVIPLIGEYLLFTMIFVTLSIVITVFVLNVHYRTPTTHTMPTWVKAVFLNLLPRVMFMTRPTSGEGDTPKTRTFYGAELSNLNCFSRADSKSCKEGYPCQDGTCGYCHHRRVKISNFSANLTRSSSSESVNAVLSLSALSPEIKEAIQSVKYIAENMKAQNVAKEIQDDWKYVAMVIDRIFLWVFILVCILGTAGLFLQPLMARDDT
Sequence of Neuronal acetylcholine receptor; alpha3/beta4 (P12392 whole entry): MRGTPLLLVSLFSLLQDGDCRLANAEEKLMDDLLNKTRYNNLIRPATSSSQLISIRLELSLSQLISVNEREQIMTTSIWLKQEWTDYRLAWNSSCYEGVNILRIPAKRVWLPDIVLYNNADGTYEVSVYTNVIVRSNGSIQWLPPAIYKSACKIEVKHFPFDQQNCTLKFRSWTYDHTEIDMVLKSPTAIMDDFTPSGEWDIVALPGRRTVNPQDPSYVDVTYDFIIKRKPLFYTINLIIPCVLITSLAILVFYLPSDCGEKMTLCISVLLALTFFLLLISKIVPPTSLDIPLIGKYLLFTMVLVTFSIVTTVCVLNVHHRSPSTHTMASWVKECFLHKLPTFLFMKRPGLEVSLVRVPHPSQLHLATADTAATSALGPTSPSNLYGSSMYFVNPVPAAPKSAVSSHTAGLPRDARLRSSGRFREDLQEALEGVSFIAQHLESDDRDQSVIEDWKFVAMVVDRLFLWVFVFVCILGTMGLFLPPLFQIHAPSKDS

[6] = target: Neuronal acetylcholine receptor; alpha4/beta2 (Rattus norvegicus, UniProt P09483+P12390); assay: Antagonist activity at rat alpha4beta2 nAChR expressed in Xenopus laevis oocytes assessed as inhibition of acetylcholine-induced current by two-electrode voltage clamp electrophysiological analysis; format: cell-based
Sequence of Neuronal acetylcholine receptor; alpha4/beta2 (P09483 whole entry): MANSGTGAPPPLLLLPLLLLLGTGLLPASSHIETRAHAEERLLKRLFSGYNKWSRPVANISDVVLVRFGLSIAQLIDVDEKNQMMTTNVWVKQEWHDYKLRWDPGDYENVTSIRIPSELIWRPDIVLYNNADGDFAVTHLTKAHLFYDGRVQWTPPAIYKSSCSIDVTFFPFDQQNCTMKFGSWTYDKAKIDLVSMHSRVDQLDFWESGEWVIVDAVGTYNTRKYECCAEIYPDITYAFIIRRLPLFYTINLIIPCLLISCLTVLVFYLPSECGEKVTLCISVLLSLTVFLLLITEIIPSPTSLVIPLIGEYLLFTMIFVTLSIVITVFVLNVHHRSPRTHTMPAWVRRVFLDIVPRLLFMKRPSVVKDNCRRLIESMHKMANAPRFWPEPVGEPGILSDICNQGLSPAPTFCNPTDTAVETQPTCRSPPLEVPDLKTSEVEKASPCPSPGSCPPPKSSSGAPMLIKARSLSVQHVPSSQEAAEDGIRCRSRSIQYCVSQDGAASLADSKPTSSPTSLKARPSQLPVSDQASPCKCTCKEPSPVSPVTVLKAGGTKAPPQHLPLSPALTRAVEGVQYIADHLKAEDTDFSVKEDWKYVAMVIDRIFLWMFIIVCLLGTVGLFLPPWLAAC
Sequence of Neuronal acetylcholine receptor; alpha4/beta2 (P12390 whole entry): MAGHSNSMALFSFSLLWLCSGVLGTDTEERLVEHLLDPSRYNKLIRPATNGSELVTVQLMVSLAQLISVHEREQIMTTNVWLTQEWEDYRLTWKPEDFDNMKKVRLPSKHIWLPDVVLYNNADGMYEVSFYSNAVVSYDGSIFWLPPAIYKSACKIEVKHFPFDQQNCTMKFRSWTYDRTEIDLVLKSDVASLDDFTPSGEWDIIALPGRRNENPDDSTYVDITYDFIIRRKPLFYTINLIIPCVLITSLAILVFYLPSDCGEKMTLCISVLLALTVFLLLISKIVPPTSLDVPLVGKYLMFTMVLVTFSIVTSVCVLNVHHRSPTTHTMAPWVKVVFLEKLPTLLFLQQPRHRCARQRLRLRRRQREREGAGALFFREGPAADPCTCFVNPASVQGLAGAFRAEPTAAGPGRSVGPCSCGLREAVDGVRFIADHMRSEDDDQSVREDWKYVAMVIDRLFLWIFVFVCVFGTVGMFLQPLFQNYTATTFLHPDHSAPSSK
How it was run: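 Two-electrode voltage clamp on rat α4β2, α3β4 or α7 nAChRs expressed in Xenopus oocytes. Compounds were tested across a concentration range to build concentration-inhibition curves. Data were fitted to I = Imax/[1+(IC50/X)^n] to derive IC50 and Hill coefficient.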

[7] = target: T1, Neuronal acetylcholine receptor; alpha4/beta2 (Rattus norvegicus) (UniProt P09483+P12390); assay: Antagonist activity at rat alpha4beta2 nAChR expressed in Xenopus laevis oocytes assessed as inhibition of acetylcholine-induced current at 100 uM by two-electrode voltage clamp electrophysiological analysis relative to acetylcholine; format: cell-based
[8] = target: Neuronal acetylcholine receptor; alpha3/beta4 (Rattus norvegicus) (UniProt P04757+P12392); assay: Agonist activity at rat alpha3beta4 nAChR expressed in Xenopus laevis oocytes assessed as stimulation of acetylcholine-induced current at 100 uM by two-electrode voltage clamp electrophysiological analysis relative to acetylcholine; format: cell-based; how it was run: as §1
Mus musculus [9] = assay: Inhibition of nicotine-induced antinociception in sc dosed mouse after 5 mins by hot plate test; format: functional
Mus musculus [10] = assay: Effect on hypothermia in sc dosed mouse after 30 mins; format: functional; details: 0.5 h
Mus musculus [11] = assay: Inhibition of nicotine-induced antinociception in sc dosed mouse after 5 mins by tail flick test; format: functional
[12] = target: T1, Neuronal acetylcholine receptor; alpha4/beta2 (Rattus norvegicus); assay: Agonist activity at rat alpha4beta2 nAChR expressed in Xenopus laevis oocytes assessed as stimulation of acetylcholine-induced current at 100 uM by two-electrode voltage clamp electrophysiological analysis relative to acetylcholine; format: cell-based; how it was run: as §1
Mus musculus [13] = assay: Inhibition of nicotine-induced antinociception in mouse at 100 ug/kg, sc after 5 mins by hot plate test relative to control; format: functional
Mus musculus [14] = assay: Antinociceptive activity in sc dosed mouse after 5 mins by tail flick test; format: functional
Mus musculus [15] = assay: Antinociceptive activity in sc dosed mouse by hot plate test; format: functional
Rattus norvegicus = species: Rattus norvegicus; assay: Selectivity ratio of IC50 for rat alpha7 nAChR to IC50 for rat alpha4beta2 nAChR
Mus musculus [16] = assay: Inhibition of nicotine-induced antinociception in mouse at 10000 ug/kg, sc after 5 mins by hot plate test relative to control; format: functional
[17] = target: Neuronal acetylcholine receptor subunit alpha-7 (Rattus norvegicus) (UniProt Q05941); assay: Antagonist activity at rat alpha7 nAChR expressed in Xenopus laevis oocytes assessed as inhibition of acetylcholine-induced current at 100 uM by two-electrode voltage clamp electrophysiological analysis relative to acetylcholine; format: cell-based
Mus musculus [18] = assay: Inhibition of nicotine-induced antinociception in mouse at 1000 ug/kg, sc after 5 mins by hot plate test relative to control; format: functional
Mus musculus [19] = assay: Inhibition of nicotine-induced antinociception in mouse at 100 ug/kg, sc after 5 mins by tail flick test relative to control; format: functional

SMILES: Nc1cc(-c2cc([C@H]3C[C@H]4CC[C@H]3N4)cnc2F)ccn1 (racemic)
- Emax [1]: 10%

SMILES: O=[N+]([O-])c1cccc(-c2cc(C3CC4CCC3N4)cnc2F)c1 (racemic)
- Activity (Mus musculus [2]): 3%
- Activity (Mus musculus [3]): 20%
- ED50 (Mus musculus [4]): 6.5 mg/kg

SMILES: c1cnc2cc3c(cc2n1)[C@@H]1CNC[C@H]3C1 [VARENICLINE]
- Activity (Mus musculus [2]): 11%
- EC50 [5]: 55 µM
- IC50 [6]: 200 nM
- Imax [7]: 38%
- Emax [8]: 66%
- Emax [1]: 74%
- AD50 (Mus musculus [9]): 470 µg/kg
- ED50 (Mus musculus [10]): 2.8 mg/kg
- Activity (Mus musculus [3]): 10%
- ED50 (Mus musculus [4]): 2.1 mg/kg
- AD50 (Mus musculus [11]): 0.2 µg/kg
- Emax [12]: 13%

SMILES: COc1ccc(-c2cc([C@H]3C[C@H]4CC[C@H]3N4)cnc2F)cn1 (racemic)
- inhibition in vivo at 0.1 mg/kg (Mus musculus [13]): 0%

SMILES: Clc1ccc(C2CC3CCC2N3)cn1 (centres undefined) [EPIBATIDINE]
- Emax [8]: 97%
- Emax [1]: 150%
- ED50 (Mus musculus [14]): 6 µg/kg
- ED50 (Mus musculus [4]): 0.001 mg/kg
- Emax [12]: 131%
- ED50 (Mus musculus [15]): 4 µg/kg

SMILES: CN1CCC[C@H]1c1cccnc1 [NICOTINE]
- Emax [8]: 37%
- Emax [1]: 43%
- ED50 (Mus musculus [10]): 1 mg/kg
- ED50 (Mus musculus [4]): 0.5 mg/kg
- Emax [12]: 40%

SMILES: O=[N+]([O-])c1ccc(-c2cc([C@H]3C[C@H]4CC[C@H]3N4)cnc2F)cc1 (racemic)
- Activity (Mus musculus [2]): 5%
- Ratio IC50 (Rattus norvegicus): 10
- ED50 (Mus musculus [10]): 0.21 mg/kg
- ED50 (Mus musculus [4]): 0.22 mg/kg

SMILES: COc1cc(-c2cc([C@H]3C[C@H]4CC[C@H]3N4)cnc2F)ccn1 (racemic)
- inhibition in vivo at 10 mg/kg (Mus musculus [16]): 40%

SMILES: Nc1ccc(-c2cc([C@H]3C[C@H]4CC[C@H]3N4)cnc2F)cn1 (racemic)
- Imax [17]: 50%

SMILES: Fc1ncc(C2CC3CCC2N3)cc1-c1cccnc1 (racemic)
- inhibition in vivo at 1 mg/kg (Mus musculus [18]): 10%
- Emax [1]: 7%

SMILES: Fc1ccc(-c2cc([C@H]3C[C@H]4CC[C@H]3N4)cnc2F)cn1 (racemic)
- inhibition in vivo at 0.1 mg/kg (Mus musculus [19]): 1%
- Emax [8]: 9%
- inhibition in vivo at 0.1 mg/kg (Mus musculus [13]): 1%
